Active and inactive are the calls of the source. The rule behind the calls is not given here.
Assays:
[1] = target: D(2) dopamine receptor (Homo sapiens) (UniProt P14416); test: Agonist activity at dopamine D2 receptor (unknown origin) transfected in CHO cells assessed as increase in ERK1/2 phosphorylation after 5 mins by Western blot analysis; format: cell-based
In short: (§1)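 D2R cDNA transiently transfected into CHO cells by Lipofectamine, used 48 h later. Cells were kept serum-free for 16 h, optionally pretreated 5 min with 1 μM YM 09151-2, then exposed to ligands for 5 min (combined condition used 10 μM test ligand). Lysed in ice-cold buffer, phospho-ERK1/2 read by infrared scanning. Means ± SEM, 3 experiments in duplicate, unpaired t-test vs basal.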

[2] = target: D(2) dopamine receptor (Homo sapiens) (UniProt P14416); test: Allosteric modulating activity at dopamine D2 receptor (unknown origin) expressed in sheep striatum membranes assessed as change in D2R antagonist [3H]-YM09151-2 Koff at 3 uM preincubated for 2 hrs followed by [3H]-YM09151-2 addition by rapid filtration and radioactivity counting; format: cell membranes; conditions: Membrane, in the assay text read “preincubated for 1 hr” for “preincubated for 2 hrs”
In short: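 Sheep striatal membranes (0.2 mg protein/mL) preincubated 1 h at 25 °C ± 3 μM test ligand in 50 mM Tris-HCl pH 7.4 with 10 mM MgCl2, then 1 nM [3H]-YM 09151-2 added. After 2 h, dissociation started with 10 μM unlabeled YM 09151-2. Total binding measured at intervals by GF/C filtration and scintillation counting. Nonspecific binding taken after 90 min with 10 μM YM 09151-2.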

[3] = target: D(2) dopamine receptor (Homo sapiens) (UniProt P14416); test: Antagonist activity at dopamine D2 receptor (unknown origin) transfected in CHO cells assessed as inhibition of YM09151-2 -induced downregulation of phosphorylated ERK1/2 level at 10 uM after 5 mins by Western blot analysis; format: cell-based; in short: as §1
[4] = target: D(2) dopamine receptor (Homo sapiens) (UniProt P14416); test: Displacement of [3H]-YM09151-2 from dopamine D2 receptor (unknown origin) expressed in sheep striatum membranes assessed as high affinity constant measured per mg of protein after 2 hrs by scintillation counting analysis; format: cell membranes; conditions: Membrane
In short: (§2)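 Sheep striatal membranes (0.2–0.5 mg protein/mL), 2 h at 25 °C in 50 mM Tris-HCl pH 7.4 with 10 mM MgCl2. Radioligand was [3H]-SCH 23390 for D1R (nonspecific: 50 μM SCH 23390) or [3H]-YM 09151-2 for D2R (nonspecific: 50 μM raclopride). Competitor tested at 9 concentrations, 1 nM–50 μM, in triplicate. Total binding fitted by nonlinear regression to a two-site model. Means ± SD of three experiments.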

[5] = target: D(2) dopamine receptor (Homo sapiens) (UniProt P14416); test: Displacement of [3H]-YM09151-2 from dopamine D2 receptor (unknown origin) expressed in sheep striatum membranes assessed as low affinity constant measured per mg of protein after 2 hrs by scintillation counting analysis; format: cell membranes; conditions: Membrane; in short: as §2

Chain of D(2) dopamine receptor (Homo sapiens) (P14416 whole entry): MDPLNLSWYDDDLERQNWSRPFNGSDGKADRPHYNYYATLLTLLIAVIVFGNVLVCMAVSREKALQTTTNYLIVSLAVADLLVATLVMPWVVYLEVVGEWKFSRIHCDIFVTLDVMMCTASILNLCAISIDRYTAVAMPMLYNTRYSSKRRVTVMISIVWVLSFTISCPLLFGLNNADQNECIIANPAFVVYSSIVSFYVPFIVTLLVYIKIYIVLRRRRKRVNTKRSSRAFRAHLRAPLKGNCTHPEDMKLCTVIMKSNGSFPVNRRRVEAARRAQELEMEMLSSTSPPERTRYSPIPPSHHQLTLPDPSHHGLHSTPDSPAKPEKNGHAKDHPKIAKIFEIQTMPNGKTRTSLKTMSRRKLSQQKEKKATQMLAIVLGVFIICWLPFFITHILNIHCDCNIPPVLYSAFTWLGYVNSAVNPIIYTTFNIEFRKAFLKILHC

Row | Activity [1] | Activity [2] | inhibition [3] | Activity [4] [pmol] | Activity [5] [pmol] | Structure (SMILES)
1 | Dose-dependent effect | inactive | inactive | 0.04 | 0.12 | NCCCC[C@H](NC(=O)[C@H](Cc1ccc(F)c(F)c1)NC(=O)[C@H]1CCCN1C(=O)CCCCCNC(=O)[C@H]1CC[C@@H]2c3[nH]c4ccccc4c3CCN2C1)C(N)=O
2 |  |  |  | 0.06 | 0.12 | NCCCC[C@H](NC(=O)[C@H](Cc1ccc(F)c(F)c1)NC(=O)[C@H]1CCCN1C(=O)CCCCCNC(=O)[C@@H]1CC[C@H]2c3[nH]c4ccccc4c3CCN2C1)C(N)=O

Source: ChEMBL document CHEMBL3421581, “A solid-phase combinatorial approach for indoloquinolizidine-peptides with high affinity at D(1) and D(2) dopamine receptors” (Eur J Med Chem, 2015)
